Data published in ChEMBL document CHEMBL1123896 (J Med Chem, 1987).
pIC50: −log10 of the molar value.

Experiments:
[1] = Selectivity pIC50 (sigma)-pIC50(D2)
[2] = Apparent lipophilicity (log kw) at pH 7.5; format: physicochemical; settings: buffer
In short: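 Measured at pH 7.5 by RP-HPLC. Capacity factors were extrapolated to 0% methanol, and the resulting log kw was taken as apparent lipophilicity. Values that could not be measured were estimated from derived fragmental values.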

[3] = target: Sigma non-opioid intracellular receptor 1 (Rattus norvegicus) (UniProt Q9R0C9); test: Eudisimic index was determined for the compound against sigma receptor
Sequence of Sigma non-opioid intracellular receptor 1 (Rattus norvegicus) (Q9R0C9 whole entry): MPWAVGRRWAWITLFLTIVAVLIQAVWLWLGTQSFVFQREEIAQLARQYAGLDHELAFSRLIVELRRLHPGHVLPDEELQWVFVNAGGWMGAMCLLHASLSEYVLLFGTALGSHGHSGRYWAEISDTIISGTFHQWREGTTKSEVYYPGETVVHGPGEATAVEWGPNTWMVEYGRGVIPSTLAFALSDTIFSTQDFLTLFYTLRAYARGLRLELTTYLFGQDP
In short: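 Eudismic index is the log of the eutomer/distomer affinity ratio, calculated as pIC50(eutomer) − pIC50(distomer) for each enantiomer pair, using σ-receptor binding pIC50 values.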

[4] = target: D(2) dopamine receptor (Rattus norvegicus) (UniProt P61169); test: Eudisimic index was determined for the compound against Dopamine receptor D2
Sequence of D(2) dopamine receptor (Rattus norvegicus) (P61169 whole entry): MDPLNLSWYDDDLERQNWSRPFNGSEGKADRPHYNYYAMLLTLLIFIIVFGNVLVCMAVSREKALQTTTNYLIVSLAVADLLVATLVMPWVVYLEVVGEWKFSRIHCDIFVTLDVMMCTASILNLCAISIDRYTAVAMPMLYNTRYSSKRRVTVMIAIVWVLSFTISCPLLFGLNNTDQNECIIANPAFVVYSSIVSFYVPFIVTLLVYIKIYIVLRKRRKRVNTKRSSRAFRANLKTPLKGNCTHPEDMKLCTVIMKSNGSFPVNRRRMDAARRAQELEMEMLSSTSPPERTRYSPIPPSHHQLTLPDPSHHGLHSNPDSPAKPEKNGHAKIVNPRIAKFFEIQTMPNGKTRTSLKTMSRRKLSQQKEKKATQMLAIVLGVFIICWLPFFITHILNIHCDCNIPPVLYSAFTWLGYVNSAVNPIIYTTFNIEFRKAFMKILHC
In short: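 Eudismic index is the log of the eutomer/distomer affinity ratio, calculated as pIC50(eutomer) − pIC50(distomer) for each enantiomer pair. The pIC50 values come from displacement of specific [3H]spiperone binding at the dopamine D2 receptor.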

[5] = target: D(2) dopamine receptor (Rattus norvegicus) (UniProt P61169)
[6] = target: Sigma non-opioid intracellular receptor 1 (Rattus norvegicus, UniProt Q9R0C9); test: Binding affinity against sigma receptor
Sequence of Sigma non-opioid intracellular receptor 1 (Q9R0C9 whole entry): as the sequence (Q9R0C9 whole entry) above

D(2) dopamine receptor = D(2) dopamine receptor (Rattus norvegicus, UniProt P61169); test: Binding affinity for dopamine receptor D2 was evaluated by the ability to displace [3H]spiperone
Sequence of D(2) dopamine receptor (P61169 whole entry): as the sequence (P61169 whole entry) above

Row | SMILES | Selectivity [1] | Log kw [2] | EI [3] | EI [4] | also measured
1 | Oc1cccc([C@@H]2CCCNC2)c1 | -0.95 | 0.41 |  |  | 
2 | CCCN1CCC[C@@H](c2cccc(O)c2)C1 [PRECLAMOL] |  | 1.05 |  |  | 
3 | CCN1CCC[C@H](c2cccc(O)c2)C1 |  | 0.84 |  |  | 
4 | CCCN1CCC[C@H](c2cccc(O)c2)C1 |  | 1.05 | 0.71 | 0.61 | 
5 | Oc1cccc([C@H]2CCCNC2)c1 | -1.02 | 0.41 | 0.53 | 0.6 | 
6 | CC(C)N1CCC[C@H](c2cccc(O)c2)C1 |  | 0.84 |  | 1.53 | EI [5]: 0.07
7 | CN1CCC[C@@H](c2cccc(O)c2)C1 | 0.01 | 0.94 |  |  | pIC50 [6]: 5.72; pIC50 (D(2) dopamine receptor): 5.71
8 | Oc1cccc([C@H]2CCCN(CCc3ccccc3)C2)c1 |  | 2.27 | 0.3 | 1.45 | 
9 | Oc1cccc([C@@H]2CCCN(CCc3ccccc3)C2)c1 | 0.44 | 2.27 |  |  | 
10 | CC(C)N1CCC[C@@H](c2cccc(O)c2)C1 | 0.23 | 0.84 |  |  | 
11 | CCN1CCC[C@@H](c2cccc(O)c2)C1 |  | 0.84 |  |  | 
12 | CCCCN1CCC[C@@H](c2cccc(O)c2)C1 | 0.95 | 1.41 |  |  | 
13 | CCCCN1CCC[C@H](c2cccc(O)c2)C1 |  | 1.41 | 0.54 | 0.99 | 
14 | CN1CCC[C@H](c2cccc(O)c2)C1 |  | 0.96 | 0.71 | 0.32 | 
